Structures are written as SMILES. Values after ≈ are worked out from the molar mass of the structure shown.

For the assay, the system named is Mycobacterium tuberculosis. The assay is described as follows: Antimycobacterial activity against isoniazid/rifampicin/ethambutol-resistant Mycobacterium tuberculosis clinical isolate after 4 days by Alamar blue assay. It is filed as functional. Conditions: 96 h. In a few lines:
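Microplate Alamar blue assay against M. tuberculosis H37Rv (sensitive to isoniazid, rifampicin and ethambutol) and a clinical isolate resistant to all three drugs. Compounds were tested at 256, 128, 64, 32, 16, 8, 4, 2 and 1 µg/mL. Isoniazid, rifampicin, ethambutol and ofloxacin controls were run under the same conditions. MIC is given in µg/mL and converted to µM.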
By MIC is commonly meant the smallest concentration in the dilution series that meets the test's criterion for growth inhibition. Higher therefore signals a need for much substance. Take `CO[C@H]1/C=C/O[C@@]2(C)Oc3c(C)c(O)c4c(O)c(c(/C=N/N5CCN(C)CC5)c(O)c4c3C2=O)NC(=O)/C(C)=C\C=C\[C@H](C)[C@H](O)[C@@H](C)[C@@H](O)[C@@H](C)[C@H](OC(C)=O)[C@@H]1C` [RIFAMPIN]: the MIC was found to be 19.4 µM (≈ 16 µg/mL).

Regarding `O=C(/C=C/c1ccc(Cl)cc1)N[C@H](CO)Cc1ccccc1`, inhibition of growth (MIC) required 50.6 µM (≈ 16 µg/mL).

`CC1COc2c(N3CCN(C)CC3)c(F)cc3c(=O)c(C(=O)O)cn1c23` (stereo unspecified) [OFLOXACIN] showed a minimal inhibitory concentration (MIC) of 5.5 µM (≈ 1.99 µg/mL).

As to `C(=C\c1cccs1)/C1=N[C@@H](Cc2ccccc2)CO1`, the MIC is 7.4 µM (≈ 1.99 µg/mL).

Consider `Fc1ccc(/C=C/C2=N[C@@H](Cc3ccccc3)CO2)cc1`, for which the MIC is 56.9 µM (≈ 16 µg/mL).

`COc1ccc(/C=C/C2=N[C@@H](Cc3ccccc3)CO2)cc1`: it took 6.8 µM (≈ 1.99 µg/mL) to inhibit growth (MIC).

The compound `Clc1ccc(/C=C/C2=N[C@@H](Cc3ccccc3)CO2)cc1` registered an MIC of 26.9 µM (≈ 8.01 µg/mL).

Consider `COc1ccc(/C=C/C(=O)N[C@H](CO)Cc2ccccc2)cc1`, for which the MIC turned out to be 51.3 µM (≈ 16 µg/mL).

As for `O=C(/C=C/c1ccc(F)cc1)N[C@H](CO)Cc1ccccc1`, the MIC is 53.4 µM (≈ 16 µg/mL).

The compound `O=C(/C=C/c1ccccc1)N[C@H](CO)Cc1ccccc1` displayed an MIC of 56.8 µM (≈ 16 µg/mL).

`O=C(/C=C/c1ccc(OCc2ccccc2)cc1)N[C@H](CO)Cc1ccccc1` registered an MIC of 41.2 µM (≈ 16 µg/mL).

In turn, `NNC(=O)c1ccncc1` [ISONIAZID] had an MIC of 58.3 µM (≈ 8 µg/mL).

`O=C(/C=C/c1cccs1)N[C@H](CO)Cc1ccccc1` showed an MIC of 55.6 µM (≈ 16 µg/mL). The MIC values of the last two compounds are within 1.5-fold of each other.

`C(=C\c1ccc(OCc2ccccc2)cc1)/C1=N[C@@H](Cc2ccccc2)CO1` gave an MIC of 21.6 µM (≈ 7.98 µg/mL).

The compound `C(=C\c1ccccc1)/C1=N[C@@H](Cc2ccccc2)CO1` had an MIC of 30.4 µM (≈ 8.01 µg/mL).

Turning to `CC[C@@H](CO)NCCN[C@@H](CC)CO` [ETHAMBUTOL], the MIC is above 1250 µM.

For the origin of these results see ChEMBL document CHEMBL4002631, “Synthesis, antimycobacterial and cytotoxic activity of α,β-unsaturated amides and 2,4-disubstituted oxazoline derivatives” (Bioorg Med Chem Lett, 2017).
